Results from different studies.
Compare with care: the assays were run in different laboratories.
CYP2D6: Cytochrome P450 2D6 (CYP2D6, Homo sapiens, UniProt P10635)
Drd2: D(2) dopamine receptor (Drd2, Rattus norvegicus, UniProt P61169)
PPARA: Peroxisome proliferator-activated receptor alpha (PPARA, Homo sapiens, UniProt Q07869)
gag-pol integrase: Gag-Pol polyprotein, integrase (gag-pol, Human immunodeficiency virus 1, UniProt P12497)
Tumor necrosis factor receptor superfamily member 9: Tumor necrosis factor receptor superfamily member 9 (Homo sapiens, UniProt Q07011)
ADRA1B: Alpha-1B adrenergic receptor (ADRA1B, Homo sapiens, UniProt P35368)

Cc1c(Cc2ccc(C(F)(F)F)nc2)c[nH]c1C(=O)NC(C)c1cnn(C)c1 (stereo not drawn) — IC50 (CYP2D6; enzyme activity, inhibitor; human, liver microsomes): 12700 nM
CC(c1ccccc1)n1cc(-c2ncccn2)c(=O)[nH]c1=O (stereo not drawn) — Kd (Hepatocyte growth factor receptor (MET, Homo sapiens, UniProt P08581); binding): 2510 nM
[Cd+2] — Ki (Protein phosphatase 1A (PPM1A, Homo sapiens, UniProt P35813, D38V); enzyme activity, inhibitor, absorbance; pH 8): 470 nM
Cc1c(Cc2ccc(C(F)(F)F)nc2)c[nH]c1C(=O)NC(C)c1cn[nH]c1 (stereo not drawn) — IC50 (CYP2D6; enzyme activity, inhibitor; human, liver microsomes): 750 nM
CC(C)Oc1cccnc1N(C)C1CCN(Cc2ccc(I)cc2)CC1 — Ki (Drd2; ligand displacement, radioligand; cell membranes): 85 nM
O=C(O)C(F)(F)C(F)(F)C(F)(F)C(F)(F)C(F)(F)C(F)(F)F — EC50 (PPARA; reporter gene, agonist, luciferase): 45000 nM
O=C(O)[C@H](Cc1ccccc1)NC(=O)C1(c2ccccc2)CCN(Cc2ccccc2)CC1 — IC50 (gag-pol integrase; enzyme activity, inhibitor, TR-FRET): 194000 nM
CCCC[C@@H]1NC(=O)[C@H](Cc2ccc(O)cc2)NC(=O)[C@@H]2CCCN2C(=O)[C@H](CC(N)=O)NC(=O)[C@H](C)NC(=O)[C@H](Cc2ccccc2)NC(=O)[C@@H]2CSCCC(=O)N3CN(CN(C3)C(=O)CCSC[C@H](NC(C)=O)C(=O)N[C@@H](CC(C)(C)C)C(=O)N3CCC[C@H]3C(=O)N[C@@H](CCC(=O)O)C(=O)N[C@H](CCCCNC(=O)CCc3cn(CCOCCOCCOCCOCCOCCC(=O)N[C@H]4CSCCC(=O)N5CN6CN(C5)C(=O)CCSC[C@H](NC(=O)[C@@H](CC(=O)O)NC(=O)[C@H](Cc5cccc7ccccc57)NC(=O)[C@@H]5CCCN5C4=O)C(=O)N[C@@H](CCSC)C(=O)N[C@@H](CCCCNC(=N)N)C(=O)N[C@@H](CC(=O)O)C(=O)N[C@@H](Cc4c[nH]c5ccccc45)C(=O)N[C@@H](CO)C(=O)N[C@@H]([C@@H](C)O)C(=O)N4CCC[C@H]4C(=O)N4C[C@H](O)C[C@H]4C(=O)N[C@@H](Cc4c[nH]c5ccccc45)C(=O)N[C@H](C(N)=O)CSCCC6=O)nn3)C(=O)N3CCC[C@H]3C(=O)N[C@@H](Cc3ccc(O)cc3)C(=O)N2)C(=O)CCSC[C@@H](C(N)=O)NC1=O — Kd (Tumor necrosis factor receptor superfamily member 9; binding, SPR): 878 nM
O=C(O)[C@H](Cc1ccc2ccccc2c1)NC(=O)C1(c2ccc(-c3ccccc3)cc2)CCN(CCC(F)(F)F)CC1 — IC50 (gag-pol integrase; enzyme activity, inhibitor, TR-FRET): 93500 nM
CC(=O)N[C@@H](CC(C)C)C(=O)N[C@@H](CC(C)C)C(=O)N[C@@H](CC(C)C)C(=O)N[C@@H](CCCN=C(N)N)C(=O)N[C@H](C(=O)N[C@@H](CCCCN)C(=O)N[C@@H](CCCN=C(N)N)C(N)=O)C(C)C — Ki (Proprotein convertase subtilisin/kexin type 7 (Homo sapiens, UniProt Q16549); enzyme activity, inhibitor): 1520 nM
CCCC[C@@H]1NC(=O)[C@H](Cc2ccc(O)cc2)NC(=O)[C@@H]2CCCN2C(=O)[C@H](CC(=O)O)NC(=O)[C@H](C)NC(=O)[C@H](Cc2ccccc2)NC(=O)[C@@H]2CSCCC(=O)N3CN(CN(C3)C(=O)CCSC[C@H](NC(C)=O)C(=O)N[C@@H](CC(C)(C)C)C(=O)N[C@@H](CCC(=O)O)C(=O)N[C@@H](CCC(=O)O)C(=O)N[C@H](CCCCNC(=O)CCc3cn(CCOCCOCCOCCOCCOCCC(=O)N[C@H]4CSCCC(=O)N5CN6CN(C5)C(=O)CCSC[C@H](NC(=O)[C@@H](CC(=O)O)NC(=O)[C@H](Cc5cccc7ccccc57)NC(=O)[C@@H]5CCCN5C4=O)C(=O)N[C@@H](CCSC)C(=O)N[C@@H](CCCCNC(=N)N)C(=O)N[C@@H](CC(=O)O)C(=O)N[C@@H](Cc4c[nH]c5ccccc45)C(=O)N[C@@H](CO)C(=O)N[C@@H]([C@@H](C)O)C(=O)N4CCC[C@H]4C(=O)N4C[C@H](O)C[C@H]4C(=O)N[C@@H](Cc4c[nH]c5ccccc45)C(=O)N[C@H](C(N)=O)CSCCC6=O)nn3)C(=O)N3CCC[C@H]3C(=O)N[C@@H](Cc3ccc(O)cc3)C(=O)N2)C(=O)CCSC[C@@H](C(N)=O)NC1=O — Kd (Tumor necrosis factor receptor superfamily member 9; binding, SPR): 9.6 nM
COCCCN1CCN(c2ccccc2OC)CC1 — Ki (ADRA1B; ligand displacement, radioligand): 240 nM
CC(C)C[C@H](NC(=O)[C@H](CCCCN)NC(=O)[C@@H]1CCCN1C(=O)[C@@H](N)CCCNC(=N)N)C(=O)N[C@@H](CCCCN)C(=O)O — Ki (ADRA1B; cell-free assay, radioligand): 2900 nM
Cc1cc(SCc2sc(-c3ccc(C(F)(F)F)c(F)c3)nc2C)ccc1OCC(=O)O — IC50 (PPARA; reporter gene, antagonist, luciferase): 37400 nM
CCCC[C@@H]1NC(=O)[C@H](Cc2ccc(O)cc2)NC(=O)[C@@H]2CCCN2C(=O)[C@H](CC(=O)O)NC(=O)[C@H](C)NC(=O)[C@H](Cc2ccccc2)NC(=O)[C@@H]2CSCCC(=O)N3CN(CN(C3)C(=O)CCSC[C@H](NC(C)=O)C(=O)N[C@@H](CC(C)(C)C)C(=O)N3CCC[C@H]3C(=O)N[C@@H](CCC(=O)O)C(=O)N[C@H](CCCCNC(=O)CCc3cn(CCOCCOCCOCCOCCOCCC(=O)N[C@H]4CSCCC(=O)N5CN6CN(C5)C(=O)CCSC[C@H](NC(=O)[C@@H](CC(=O)O)NC(=O)[C@H](Cc5cccc7ccccc57)NC(=O)[C@@H]5CCCN5C4=O)C(=O)N[C@@H](CCSC)C(=O)N[C@@H](CCCCNC(=N)N)C(=O)N[C@@H](CC(=O)O)C(=O)N[C@@H](Cc4c[nH]c5ccccc45)C(=O)N[C@@H](CO)C(=O)N[C@@H]([C@@H](C)O)C(=O)N4CCC[C@H]4C(=O)N4C[C@H](O)C[C@H]4C(=O)N[C@@H](Cc4c[nH]c5ccccc45)C(=O)N[C@H](C(N)=O)CSCCC6=O)nn3)C(=O)N3CCC[C@H]3C(=O)N[C@@H](Cc3ccc(O)cc3)C(=O)N2)C(=O)CCSC[C@@H](C(N)=O)NC1=O — Kd (Tumor necrosis factor receptor superfamily member 9; binding, SPR): 4.47 nM
c1ccc(-c2ncc(CN3CCN(c4ncccn4)CC3)[nH]2)cc1 — Ki (Drd2; ligand displacement, radioligand; cell membranes): 817 nM
CCCC[C@@H]1NC(=O)[C@H](Cc2ccc(O)cc2)NC(=O)[C@@H]2CCCN2C(=O)[C@H](CC(=O)O)NC(=O)[C@H](C)NC(=O)[C@H](Cc2ccccc2)NC(=O)[C@@H]2CSCCC(=O)N3CN(CN(C3)C(=O)CCSC[C@@H](C(=O)N[C@@H](C)C(N)=O)NC1=O)C(=O)CCSC[C@H](NC(C)=O)C(=O)N[C@@H](CC(C)(C)C)C(=O)N1CCC[C@H]1C(=O)N[C@@H](CCC(=O)O)C(=O)N[C@H](CCCCNC(=O)CCc1cn(CCOCCOCCOCCOCCOCCC(=O)NCCCC[C@H]3NC(=O)[C@H](Cc4cccc5ccccc45)NC(=O)[C@@H]4CCCN4C(=O)[C@@H](NC(C)=O)CSCCC(=O)N4CN5CN(C4)C(=O)CCSC[C@H](NC3=O)C(=O)N[C@@H](CCSC)C(=O)N[C@@H](CCCCNC(=N)N)C(=O)N[C@@H](CCC(=O)O)C(=O)N[C@@H](Cc3c[nH]c4ccccc34)C(=O)N[C@@H](CO)C(=O)N[C@@H]([C@@H](C)O)C(=O)N3CCC[C@H]3C(=O)N3C[C@H](O)C[C@H]3C(=O)N[C@@H](Cc3c[nH]c4ccccc34)C(=O)N[C@H](C(N)=O)CSCCC5=O)nn1)C(=O)N1CCC[C@H]1C(=O)N[C@@H](Cc1ccc(O)cc1)C(=O)N2 — Kd (Tumor necrosis factor receptor superfamily member 9; binding, SPR): 7.2 nM
O=C(O)C(F)(OC(F)(F)C(F)(F)C(F)(F)F)C(F)(F)F (stereo not drawn) — EC50 (PPARA; reporter gene, agonist, luciferase): 2100 nM
O=C(O)[C@H](Cc1ccccc1)NC(=O)C1(c2ccc(-c3ccccc3)cc2)CCN(CCC(F)(F)F)CC1 — IC50 (gag-pol integrase; enzyme activity, inhibitor, TR-FRET): 263000 nM
O=C(O)C(F)(F)C(F)(F)C(F)(F)C(F)(F)C(F)(F)C(F)(F)C(F)(F)F — EC50 (PPARA; reporter gene, agonist, luciferase): 9500 nM
CC(C)C[C@H](NC(=O)[C@H](Cc1ccccc1)NC(=O)[C@H](Cc1ccc(O)cc1)NC(=O)CNC(=O)[C@H](CCCCN)NC(=O)[C@H](CO)NC(=O)[C@H](CCC(N)=O)NC(=O)CNC(=O)[C@@H](NC(=O)[C@H](CO)NC(=O)[C@@H]1CCCN1C(=O)[C@H](CO)NC(=O)[C@H](CCC(N)=O)NC(=O)[C@H](Cc1ccc(O)cc1)NC(=O)[C@H](CCC(=O)O)NC(=O)[C@H](C)NC(=O)[C@H](CCCCN)NC(=O)[C@@H](N)Cc1ccccc1)C(C)C)C(=O)N[C@@H](Cc1ccccc1)C(=O)N[C@@H](CCCNC(=N)N)C(=O)N1CCC[C@H]1C(=O)N[C@@H](CCCNC(=N)N)C(=O)N[C@@H](CC(N)=O)C(N)=O — IC50 (Neuromedin-U receptor 2 (NMUR2, Homo sapiens, UniProt Q9GZQ4); ligand displacement, radioligand; cell membranes): 0.04 nM
